Compound activity: PubChem, several laboratories
SENP6 inh: inhibitors of human SENP6 protease | Recombinant SENP6 catalytic domain, aminoluciferin luminescence | AID 2599 | inhibition, % at 10 µM | 330,000 compounds, 1.8% hits | Q9GZR1;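 active = inhibition above about 50% at the single tested dose, limit read from the data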
SENP7 inh: blocks the human protease SENP7 | 330,000 compounds, 1.5% hits | inhibition, % at 5 µM | Q9BQF6 | AID 434973 | recombinant SENP7, Z-RLRGG-aminoluciferin luminescence, 40 min;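 active = inhibition above about 50% at the single test dose, limit read from the data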
Target sequence (Q9BQF6 706-1050 limits assumed): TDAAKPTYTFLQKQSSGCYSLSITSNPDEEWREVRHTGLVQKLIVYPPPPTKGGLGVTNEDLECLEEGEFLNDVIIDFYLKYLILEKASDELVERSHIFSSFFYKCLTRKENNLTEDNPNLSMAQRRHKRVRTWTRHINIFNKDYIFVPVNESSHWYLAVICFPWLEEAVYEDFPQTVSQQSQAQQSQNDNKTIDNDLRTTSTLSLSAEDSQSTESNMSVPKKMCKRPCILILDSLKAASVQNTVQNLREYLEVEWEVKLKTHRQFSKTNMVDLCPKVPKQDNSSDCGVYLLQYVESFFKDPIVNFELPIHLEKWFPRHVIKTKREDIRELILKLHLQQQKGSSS
HSP90 refold inh: blocks HSP90-mediated luciferase refolding in reticulocyte lysate. Rabbit reticulocyte lysate, luciferase refolding luminescence, 3 h. inhibition, % at 5.6 µM. 290,000 compounds, 0.91% hits. AID 1789;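 active = inhibition above the screen-wide mean plus 3 SD, computed separately per campaign, cut at about 16% in these data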;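 also: inhibitors lower the luminescence because luciferase stays unfolded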
SENP8 block-1: blocks the human protease SENP8. Q96LD8. purified SENP8, Z-RLRGG-aminoluciferin cleavage, luminescence. inhibition, % at 10 µM. 330,000 compounds, 1.2% hits; in the data active = inhibition above about 50%
SENP8 block-2: blocks human SENP8 cleavage of Nedd8 substrate; inhibition, % at 20 µM; recombinant SENP8, Nedd8 substrate fluorescence; 360,000 compounds, 0.64% hits; in the data active = inhibition mostly above about 40%, no sharp cut-off; inactive = mostly below about 27%
SENP1 inh: inhibitors of human SENP1 SUMO protease catalytic domain; recombinant SENP1 catalytic domain, CyPet-SUMO1-YPet FRET cleavage; inhibition, % at 10 µM; 360,000 compounds, 0.21% hits;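 active = inhibition at least 30% at 10 µM, raw YFP signal under a set limit, fluorescence ratio 0.5 to 1.5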
Target sequence (Q9P0U3 419-644 limits assumed): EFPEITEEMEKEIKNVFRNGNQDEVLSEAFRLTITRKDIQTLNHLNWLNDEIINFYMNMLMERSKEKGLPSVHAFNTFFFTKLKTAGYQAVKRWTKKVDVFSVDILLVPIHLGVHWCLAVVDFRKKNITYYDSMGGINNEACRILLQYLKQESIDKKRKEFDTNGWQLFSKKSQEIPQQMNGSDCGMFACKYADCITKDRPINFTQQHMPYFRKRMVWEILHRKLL
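Controls: no-enzyme wells low, DMSO-plus-enzyme wells high control. Test system: human recombinant His6-tagged SENP1 catalytic domain enzyme. Reagent: SFCypet-SUMO1-SFYpet FRET protein substrate, 25 nM final. Doses: one dose per compound, 10 µM, 0.5% DMSO. Detection: FRET, CFP and YFP emission. Timing: 50 min reaction at room temperature.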
SENP1 conf: SENP1 (human) inhibition, single concentration confirmation; 520 compounds, 34% hits; inhibition, % at 10 µM; recombinant SENP1, CyPet-SUMO1-YPet FRET cleavage; shares compounds with SENP1 inh; in the data active = inhibition mostly above about 35%, no sharp cut-off; inactive = mostly below about 32%
SENP1 kinetic: confirmation of human SENP1 SUMO protease inhibitors, kinetic. shares compounds with SENP1 inh. recombinant SENP1, CyPet-SUMO1-YPet FRET kinetic cleavage. inhibition, % at 10 µM. 520 compounds, 26% hits; in the data active = inhibition mostly above about 32%, no sharp cut-off; inactive = mostly below about 29%
Large screens that a line does not name were inactive (follow-up assays come after a bar, where shown). In the library only some 2.9% were active in any assay of this set; here they are far more common.

CCN(CC)S(=O)(=O)c1ccc(N2CCCCC2)c(NC(=O)C2CCN(C(=O)c3ccc(F)cc3)CC2)c1	none (no result: HSP90 refold inh)
O=C1CC(c2ccccc2)Cc2nc3nc(C(F)(F)F)nn3cc21 (stereo not drawn)	SENP1 inh 63 | SENP1 conf inactive | SENP1 kinetic inactive
CCOCCCn1c(=S)[nH]c2cc(C(=O)NC3CCCC(C)C3C)ccc2c1=O (stereo not drawn)	none
CC[C@]12c3[nH]c4cc(CCC(=O)N(C)C)ccc4c3CCN1C(=O)[C@@H](CC(=O)NCC13CC4CC(CC(C4)C1)C3)C[C@@H]2C(=O)N1CCN(C(=O)c2ccco2)CC1	none (no result: SENP6 inh, HSP90 refold inh, SENP8 block-1)
COc1ccc(C(=O)C(C)[n+]2ccc(C)c3ccccc32)cc1[N+](=O)[O-] (stereo not drawn)	SENP1 inh 78 | SENP1 conf inactive | SENP1 kinetic inactive
CCC(=Nc1ccc(N)cc1)C1=C(O)C(C(=O)OC)C(C)(C)CC1=O (stereo not drawn)	SENP8 block-2 70, SENP1 inh 54 | SENP1 conf inactive | SENP1 kinetic inactive
CC(=O)Nc1cc(-c2ccc(N3CCN(C)CC3)cc2)cn2c(-c3ccc(F)c(Cl)c3)cnc12	SENP1 inh 42 (no result: SENP6 inh, SENP7 inh, HSP90 refold inh, SENP8 block-1) | SENP1 conf inactive | SENP1 kinetic inactive
Cc1ccc2cc3c(N)c(C(=O)N4CCOCC4)sc3nc2c1	SENP1 inh 46.9 | SENP1 conf 40.1 | SENP1 kinetic inactive
N#CC1=C(N)Oc2cc(Nc3ccccc3)ccc2C1c1ccncc1 (stereo not drawn)	SENP1 inh 76.7 | SENP1 conf 30.6 | SENP1 kinetic inactive
CC(C)CNC(=O)c1ccc(C2SCC(=O)N2Cc2ccccc2)cc1 (stereo not drawn)	SENP1 inh 46 | SENP1 conf 35 | SENP1 kinetic inactive
CCOc1ccc(NC(=O)c2ccc(Br)o2)c([N+](=O)[O-])c1	SENP1 inh 32.0 | SENP1 conf inactive | SENP1 kinetic inactive
CC(C)C(=O)N1CCN(c2ccc(NC(=O)c3cccs3)cc2)CC1	none
Cc1ccc(OCCOC(=O)c2cccc(S(=O)(=O)N3CC(C)OC(C)C3)c2)cc1 (stereo not drawn)	none (no result: HSP90 refold inh)
CCOC(=O)c1csc(NC(=O)c2ccccc2)n1	none
Cc1ccc(-c2nc3ccccn3c2C=O)cc1	none
Cc1cc(C(=O)COc2cc(F)ccc2[N+](=O)[O-])c(C)n1CC1CCCO1 (stereo not drawn)	none (no result: HSP90 refold inh)
O=C1C=C(c2cccc(Cl)c2O)C[C@@H](c2ccc3c(c2)OCO3)C1	SENP1 inh 49.9 (no result: HSP90 refold inh) | SENP1 conf 95.4 | SENP1 kinetic 76.8
N#C/C(C(=O)NCCc1ccccc1)=C1/N=C(NC(=O)c2cccs2)c2ccccc21	SENP1 inh 35.7 | SENP1 conf inactive | SENP1 kinetic inactive
O=C(NN1C(=O)C2C(c3ccccc3)C=CC(c3ccccc3)C2C1=O)c1cccc(Br)c1 (stereo not drawn)	SENP1 inh 40.5 | SENP1 conf inactive | SENP1 kinetic inactive
CC(=O)c1ccc(NS(=O)(=O)c2ccc(N)cc2)cc1	none
CCOC(=O)NC(=O)CSc1ccccn1	none
O=c1[nH]ncc2c3ccccc3n(Cc3cccc(Cl)c3)c12	SENP1 inh 86.0 | SENP1 conf 106.4 | SENP1 kinetic 62.3
C[C@@H]1CN([C@@H](C)CO)C(=O)c2cc(Br)cnc2O[C@H]1CN(C)C(=O)Nc1ccc2c(c1)OCO2	none (no result: SENP6 inh, SENP7 inh, HSP90 refold inh, SENP8 block-1)
O=C1CCCCCCCN1Cc1ccccc1	none (no result: HSP90 refold inh)
Cc1c(-n2cc(C(=O)c3cc(Cl)ccc3O)cc(C#N)c2=O)c(=O)n(-c2ccccc2)n1C	SENP1 inh 61 | SENP1 conf 53 | SENP1 kinetic 40
COC(=O)c1ccc(-c2nc(O)c(C)s2)cc1	SENP1 inh 41.0 | SENP1 conf 86.7 | SENP1 kinetic 56.2
O=C1NC(=S)N/C1=C/c1cccc([N+](=O)[O-])c1O	SENP1 inh 40.3 | SENP1 conf inactive | SENP1 kinetic inactive
CCN(CC(=O)Nc1ccc(NC(C)=O)cc1)C(=O)CSc1ncnc2sc(C)c(C)c12	SENP1 inh 41.2 (no result: HSP90 refold inh) | SENP1 conf 89.0 | SENP1 kinetic 68.3
CCOC(=O)CSc1nc2cc(C)ccc2cc1C#N	SENP1 inh 54.7 | SENP1 conf inactive | SENP1 kinetic inactive
CCOc1cc(N2CCOCC2)c(OCC)cc1NC(=O)CCS(=O)(=O)c1ccc(Cl)cc1	SENP1 inh 37.0 | SENP1 conf inactive | SENP1 kinetic inactive
Cc1ccc(NC(=O)C(C)C(=O)Nc2ccc(C)cc2)cc1	none
O=C(Nc1ccn(Cc2ccccc2F)n1)c1ccc(COc2ccccc2Cl)cc1	none
CCOC(=O)C1CCCN(C2=NC(=O)/C(=C/c3ccc(O)c(OC)c3)S2)C1 (stereo not drawn)	SENP1 inh 69 | SENP1 conf 110 | SENP1 kinetic 66
O=C(NN1C(=O)C2C(c3ccccc3)C=CC(c3ccccc3)C2C1=O)c1ccccc1 (stereo not drawn)	SENP1 inh 40.6 | SENP1 conf inactive | SENP1 kinetic inactive
Cc1c(/C=N/NC(=O)CNc2ccccc2)c2ccccn2c1C(=O)c1ccc(Cl)cc1	SENP1 inh 30.6 | SENP1 conf inactive | SENP1 kinetic inactive
CCOC(=O)c1sc(N)c(C#N)c1CSc1nc2ccc(OCC)cc2[nH]1	none
COc1ccc(NC(=O)CCC(=O)c2ccc(-c3ccccc3)cc2)cc1	SENP1 inh 40.5 | SENP1 conf inactive | SENP1 kinetic inactive
Cc1ccc(-c2nc3ncccn3c2Nc2ccc3c(c2)OCO3)o1	SENP1 inh 42.5 | SENP1 conf inactive | SENP1 kinetic inactive
COc1ccc(C=CC(=O)c2ccc([N+](=O)[O-])cc2)cc1	none (no result: SENP6 inh, SENP7 inh, HSP90 refold inh, SENP8 block-1)
CC(=O)Nc1ccc2c(c1)CCCC2	none
Fc1ccc(-c2cnn3c(-c4cccs4)ccnc23)cc1	SENP1 inh 56.0 (no result: SENP6 inh, SENP7 inh, SENP8 block-1) | SENP1 conf inactive | SENP1 kinetic inactive
Cn1cc(/C=C2\SC(=O)N(c3ccccc3)C2=O)c2ccccc21	none
O=[N+]([O-])c1ccc(-c2cn(-c3ccccc3F)c(=S)[nH]2)cc1	SENP1 inh 30.0 | SENP1 conf inactive | SENP1 kinetic inactive
COc1ccccc1/C=N/N1C(=O)c2cccc3cccc(c23)C1=O	none
COC(=O)c1[nH]c2ccccc2c1NC(=O)Oc1ccccc1	none
CCOC(=O)c1c2c3c(cccc3[nH]c1=O)C(=O)c1ccccc1-2	none
CCOC(=O)c1c2c3c(c(Cl)ccc3[nH]c1=O)C(=O)c1ccccc1-2	SENP1 inh 57.3 | SENP1 conf 40.0 | SENP1 kinetic inactive
CC(C)COC(=O)N1CCCC(c2cc(C(=O)Nc3ccccc3Cl)no2)C1 (stereo not drawn)	none (no result: SENP6 inh, SENP7 inh, HSP90 refold inh, SENP8 block-1)
C=CCOc1c(Br)cc(/C=C2/NC(=S)N(C(C)=O)C2=O)cc1OC	SENP1 inh 54.6 | SENP1 conf 39.6 | SENP1 kinetic 56.5
